ChEMBL document CHEMBL1155365, “2-Amino-9-aryl-3-cyano-4-methyl-7-oxo-6,7,8,9-tetrahydropyrido[2',3':4,5]thieno[2,3-b]pyridine derivatives as selective progesterone receptor agonists” (Bioorg Med Chem Lett, 2009)

Tests used:
Progesterone receptor [1] = target: T1, Progesterone receptor (Homo sapiens, UniProt P06401); test: Displacement of fluormone PL RED from progesterone receptor after 2 hrs
T1 sequence (P06401 whole entry): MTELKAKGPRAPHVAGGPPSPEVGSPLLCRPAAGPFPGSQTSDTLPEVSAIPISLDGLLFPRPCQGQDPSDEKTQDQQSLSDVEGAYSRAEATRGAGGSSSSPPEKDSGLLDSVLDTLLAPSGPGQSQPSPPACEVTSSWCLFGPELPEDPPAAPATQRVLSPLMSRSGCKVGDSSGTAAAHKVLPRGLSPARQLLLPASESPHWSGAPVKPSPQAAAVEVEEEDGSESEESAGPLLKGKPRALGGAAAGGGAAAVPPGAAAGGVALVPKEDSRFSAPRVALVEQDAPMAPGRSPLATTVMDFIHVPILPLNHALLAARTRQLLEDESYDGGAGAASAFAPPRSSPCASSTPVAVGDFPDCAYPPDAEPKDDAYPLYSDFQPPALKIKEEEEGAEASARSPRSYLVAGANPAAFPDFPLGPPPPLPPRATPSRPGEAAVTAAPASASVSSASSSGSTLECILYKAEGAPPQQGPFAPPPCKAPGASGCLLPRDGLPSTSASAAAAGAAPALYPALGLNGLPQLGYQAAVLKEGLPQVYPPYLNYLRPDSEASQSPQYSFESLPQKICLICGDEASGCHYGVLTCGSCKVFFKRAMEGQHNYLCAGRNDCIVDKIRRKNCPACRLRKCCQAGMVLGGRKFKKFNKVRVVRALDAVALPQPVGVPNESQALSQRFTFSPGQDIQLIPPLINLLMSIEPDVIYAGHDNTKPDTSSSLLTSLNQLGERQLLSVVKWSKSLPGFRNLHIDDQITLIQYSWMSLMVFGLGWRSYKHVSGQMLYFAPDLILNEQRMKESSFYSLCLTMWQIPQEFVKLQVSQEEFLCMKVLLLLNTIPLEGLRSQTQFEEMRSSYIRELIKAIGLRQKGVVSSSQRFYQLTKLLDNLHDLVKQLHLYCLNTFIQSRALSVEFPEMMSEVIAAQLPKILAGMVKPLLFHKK
How it was run: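 Fluorescence polarization competition: 40 nM PR ligand-binding domain, 2 nM Fluormone PL Red, 1 mM DTT in PR Red buffer with 2 mM CHAPS, added to compound; brief spin, light-protected, ~2 h at room temperature; read at 530 nm excitation/580 nm emission. Values are means of ≥2 determinations.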

Progesterone receptor [2] = target: T1, Progesterone receptor; test: Agonist activity at progesterone receptor B expressed in CV-1 cells by MMTV luciferase reporter gene assay; format: functional, cell-based
Androgen receptor [3] = target: T2, Androgen receptor (Homo sapiens, UniProt P10275); test: Binding affinity to androgen receptor
T2 sequence (P10275 whole entry): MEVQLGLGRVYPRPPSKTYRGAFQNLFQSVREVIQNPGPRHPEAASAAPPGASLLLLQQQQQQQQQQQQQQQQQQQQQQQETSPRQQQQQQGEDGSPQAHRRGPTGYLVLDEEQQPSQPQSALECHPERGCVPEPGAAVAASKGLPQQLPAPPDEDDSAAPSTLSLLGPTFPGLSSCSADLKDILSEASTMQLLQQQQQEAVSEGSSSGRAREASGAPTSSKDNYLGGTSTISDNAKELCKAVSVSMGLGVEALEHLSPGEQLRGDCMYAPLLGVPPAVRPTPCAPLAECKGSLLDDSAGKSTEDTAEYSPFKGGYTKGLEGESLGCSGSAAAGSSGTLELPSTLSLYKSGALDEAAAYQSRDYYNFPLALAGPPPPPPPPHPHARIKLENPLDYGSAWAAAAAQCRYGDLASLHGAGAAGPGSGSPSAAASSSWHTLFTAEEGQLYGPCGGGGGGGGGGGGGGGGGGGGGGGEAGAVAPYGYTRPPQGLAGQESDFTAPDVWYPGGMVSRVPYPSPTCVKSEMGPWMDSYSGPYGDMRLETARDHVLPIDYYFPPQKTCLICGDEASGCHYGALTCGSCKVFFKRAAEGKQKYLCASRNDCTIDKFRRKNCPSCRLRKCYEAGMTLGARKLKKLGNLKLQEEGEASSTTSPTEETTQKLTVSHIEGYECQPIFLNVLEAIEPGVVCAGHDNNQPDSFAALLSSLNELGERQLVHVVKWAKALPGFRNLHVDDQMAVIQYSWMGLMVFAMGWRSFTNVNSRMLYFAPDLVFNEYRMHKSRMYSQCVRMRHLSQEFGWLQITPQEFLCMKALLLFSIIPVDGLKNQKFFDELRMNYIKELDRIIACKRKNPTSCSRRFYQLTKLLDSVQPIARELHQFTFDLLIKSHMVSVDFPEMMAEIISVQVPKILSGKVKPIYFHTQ

[4] = target: T3, Progesterone receptor (Homo sapiens) (UniProt P06401); test: Agonist activity at progesterone receptor in human T47D cell after 24 hrs by alkaline phosphatase assay relative to progesterone
T3 sequence (whole entry): T1 sequence (P06401 whole entry)

Progesterone receptor [5] = target: T1, Progesterone receptor; test: Agonist activity at progesterone receptor in human T47D cell after 24 hrs by alkaline phosphatase assay; format: functional, cell-based
How it was run: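 T47D cells seeded and left to attach overnight, then treated with compound and incubated overnight. Next day pNPP-SPAP substrate added, 2 h in the dark, absorbance read at 405 nm. Potency as pEC50, efficacy as % of P4 response; means of ≥2 determinations.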

Androgen receptor [6] = target: T2, Androgen receptor; test: Agonist activity at androgen receptor expressed in CV-1 cells by MMTV luciferase reporter assay; format: functional, cell-based
[7] = Half life in mouse at 0.5 mg/kg, iv and 1 mg/kg, po; format: ADME, organism-based; settings: in vivo
How it was run: (§1)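 In vivo mouse pharmacokinetics with dosing at 0.5 mg/kg intravenously and 1.0 mg/kg orally. Blood clearance, half-life, steady-state volume of distribution and oral bioavailability were derived from these studies.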

[8] = target: Voltage-gated inwardly rectifying potassium channel KCNH2 (Homo sapiens, UniProt Q12809); test: Binding affinity to human ERG channel
Chain of Voltage-gated inwardly rectifying potassium channel KCNH2 (Q12809 whole entry): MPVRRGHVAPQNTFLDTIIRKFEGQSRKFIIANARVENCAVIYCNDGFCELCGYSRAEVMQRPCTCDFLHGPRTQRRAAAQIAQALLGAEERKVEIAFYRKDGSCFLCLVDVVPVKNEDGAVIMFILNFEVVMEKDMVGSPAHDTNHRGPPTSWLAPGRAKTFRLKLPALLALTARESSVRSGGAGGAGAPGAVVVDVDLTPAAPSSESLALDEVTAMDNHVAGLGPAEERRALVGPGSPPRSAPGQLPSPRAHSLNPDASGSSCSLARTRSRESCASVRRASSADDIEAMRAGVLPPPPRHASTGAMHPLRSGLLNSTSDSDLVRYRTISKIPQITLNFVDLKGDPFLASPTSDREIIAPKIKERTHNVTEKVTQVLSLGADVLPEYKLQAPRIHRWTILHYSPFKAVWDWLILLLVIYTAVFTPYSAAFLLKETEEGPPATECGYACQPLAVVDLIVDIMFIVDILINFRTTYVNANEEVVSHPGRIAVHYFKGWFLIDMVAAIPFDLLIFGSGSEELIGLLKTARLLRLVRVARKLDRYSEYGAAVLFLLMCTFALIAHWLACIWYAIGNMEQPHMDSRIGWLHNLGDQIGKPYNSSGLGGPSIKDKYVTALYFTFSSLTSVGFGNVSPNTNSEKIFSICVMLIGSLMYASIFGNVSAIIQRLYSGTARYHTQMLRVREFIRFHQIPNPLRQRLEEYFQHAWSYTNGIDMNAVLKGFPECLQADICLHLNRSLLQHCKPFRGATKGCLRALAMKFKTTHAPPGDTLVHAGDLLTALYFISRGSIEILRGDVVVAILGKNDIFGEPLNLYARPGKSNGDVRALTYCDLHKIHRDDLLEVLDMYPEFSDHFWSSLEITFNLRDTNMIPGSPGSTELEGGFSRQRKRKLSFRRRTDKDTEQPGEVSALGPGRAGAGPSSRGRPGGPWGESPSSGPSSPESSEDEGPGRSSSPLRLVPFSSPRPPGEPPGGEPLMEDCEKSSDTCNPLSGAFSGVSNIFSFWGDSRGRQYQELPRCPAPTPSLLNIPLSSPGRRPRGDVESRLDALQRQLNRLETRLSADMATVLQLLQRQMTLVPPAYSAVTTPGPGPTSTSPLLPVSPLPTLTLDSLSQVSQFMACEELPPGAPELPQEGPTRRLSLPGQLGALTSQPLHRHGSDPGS

Cytochrome P450 3A4 = Cytochrome P450 3A4 (Homo sapiens, UniProt P08684); test: Inhibition of CYP3A4; format: ADME
Chain of Cytochrome P450 3A4 (P08684 whole entry): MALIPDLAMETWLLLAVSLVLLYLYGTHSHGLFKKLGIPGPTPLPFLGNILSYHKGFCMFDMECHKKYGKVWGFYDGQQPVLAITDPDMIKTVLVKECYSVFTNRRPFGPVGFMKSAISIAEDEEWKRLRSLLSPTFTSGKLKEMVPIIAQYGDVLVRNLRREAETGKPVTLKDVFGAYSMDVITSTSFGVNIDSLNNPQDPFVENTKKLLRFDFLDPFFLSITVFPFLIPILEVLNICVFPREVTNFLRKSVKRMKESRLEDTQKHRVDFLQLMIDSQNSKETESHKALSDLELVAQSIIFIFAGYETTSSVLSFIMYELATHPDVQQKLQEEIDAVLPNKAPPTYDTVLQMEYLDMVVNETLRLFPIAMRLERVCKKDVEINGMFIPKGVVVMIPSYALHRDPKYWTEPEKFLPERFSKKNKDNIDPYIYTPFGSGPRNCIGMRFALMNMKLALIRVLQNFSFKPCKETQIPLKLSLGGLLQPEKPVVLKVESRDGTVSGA

[9] = Volume of distribution at steady state in mouse at 0.5 mg/kg, iv and 1 mg/kg, po; format: ADME, organism-based; settings: in vivo, read-out: Vdss; how it was run: as §1
Mus musculus = test: Blood clearance in mouse at 0.5 mg/kg, iv and 1 mg/kg, po; format: ADME, organism-based; settings: in vivo; how it was run: as §1
Cytochrome P450 2C9 = Cytochrome P450 2C9 (Homo sapiens, UniProt P11712); test: Inhibition of CYP2C9; format: ADME
Chain of Cytochrome P450 2C9 (P11712 whole entry): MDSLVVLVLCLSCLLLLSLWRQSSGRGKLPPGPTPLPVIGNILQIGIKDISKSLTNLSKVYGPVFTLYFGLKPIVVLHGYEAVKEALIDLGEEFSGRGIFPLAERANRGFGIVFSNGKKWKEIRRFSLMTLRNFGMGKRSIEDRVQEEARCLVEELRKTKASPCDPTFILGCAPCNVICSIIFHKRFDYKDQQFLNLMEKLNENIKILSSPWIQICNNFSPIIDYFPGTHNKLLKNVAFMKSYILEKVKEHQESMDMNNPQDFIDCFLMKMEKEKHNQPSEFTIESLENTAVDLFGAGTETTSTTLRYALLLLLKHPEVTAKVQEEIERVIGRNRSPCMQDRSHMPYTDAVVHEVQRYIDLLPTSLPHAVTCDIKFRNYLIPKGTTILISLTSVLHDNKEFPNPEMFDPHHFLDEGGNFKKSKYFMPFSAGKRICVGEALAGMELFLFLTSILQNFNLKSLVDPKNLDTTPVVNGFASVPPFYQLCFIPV

Cytochrome P450 2C19 = Cytochrome P450 2C19 (Homo sapiens, UniProt P33261); test: Inhibition of CYP2C19; format: ADME
Chain of Cytochrome P450 2C19 (P33261 whole entry): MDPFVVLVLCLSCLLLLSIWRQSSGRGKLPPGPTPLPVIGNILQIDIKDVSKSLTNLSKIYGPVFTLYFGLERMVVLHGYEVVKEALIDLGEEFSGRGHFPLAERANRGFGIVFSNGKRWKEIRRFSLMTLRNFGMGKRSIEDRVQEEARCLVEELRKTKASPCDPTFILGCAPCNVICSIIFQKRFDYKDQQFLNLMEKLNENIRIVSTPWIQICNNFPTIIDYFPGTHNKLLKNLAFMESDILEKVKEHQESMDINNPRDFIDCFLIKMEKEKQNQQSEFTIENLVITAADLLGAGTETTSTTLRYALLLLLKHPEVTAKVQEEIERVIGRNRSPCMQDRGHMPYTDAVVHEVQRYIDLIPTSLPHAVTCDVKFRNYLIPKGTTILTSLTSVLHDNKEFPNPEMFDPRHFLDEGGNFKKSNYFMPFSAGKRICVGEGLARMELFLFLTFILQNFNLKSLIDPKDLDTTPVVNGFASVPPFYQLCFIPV

Liver microsomes = test: Intrinsic clearance in human liver microsomes; format: ADME, Microsome
How it was run: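 Metabolic stability in human liver microsomes; intrinsic clearance expressed as mL/min[…].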

Cytochrome P450 2D6 = Cytochrome P450 2D6 (Homo sapiens, UniProt P10635); test: Inhibition of CYP2D6; format: ADME
Chain of Cytochrome P450 2D6 (P10635 whole entry): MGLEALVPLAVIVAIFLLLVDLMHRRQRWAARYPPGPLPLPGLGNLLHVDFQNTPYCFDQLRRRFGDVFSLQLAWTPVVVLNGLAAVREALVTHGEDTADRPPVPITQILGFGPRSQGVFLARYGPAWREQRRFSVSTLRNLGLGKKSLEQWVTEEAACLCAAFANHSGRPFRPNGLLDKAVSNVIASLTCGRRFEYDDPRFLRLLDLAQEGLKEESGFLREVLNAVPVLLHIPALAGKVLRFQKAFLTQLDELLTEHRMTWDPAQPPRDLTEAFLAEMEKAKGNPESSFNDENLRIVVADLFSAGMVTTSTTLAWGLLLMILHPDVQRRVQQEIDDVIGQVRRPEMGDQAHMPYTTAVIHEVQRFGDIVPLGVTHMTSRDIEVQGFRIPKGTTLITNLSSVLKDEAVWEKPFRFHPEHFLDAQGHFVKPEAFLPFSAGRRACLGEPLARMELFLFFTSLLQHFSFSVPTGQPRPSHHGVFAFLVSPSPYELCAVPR

Cytochrome P450 1A2 = target: T4, Cytochrome P450 1A2 (Homo sapiens, UniProt P05177); test: Inhibition of CYP1A2; format: ADME
T4 sequence (P05177 whole entry): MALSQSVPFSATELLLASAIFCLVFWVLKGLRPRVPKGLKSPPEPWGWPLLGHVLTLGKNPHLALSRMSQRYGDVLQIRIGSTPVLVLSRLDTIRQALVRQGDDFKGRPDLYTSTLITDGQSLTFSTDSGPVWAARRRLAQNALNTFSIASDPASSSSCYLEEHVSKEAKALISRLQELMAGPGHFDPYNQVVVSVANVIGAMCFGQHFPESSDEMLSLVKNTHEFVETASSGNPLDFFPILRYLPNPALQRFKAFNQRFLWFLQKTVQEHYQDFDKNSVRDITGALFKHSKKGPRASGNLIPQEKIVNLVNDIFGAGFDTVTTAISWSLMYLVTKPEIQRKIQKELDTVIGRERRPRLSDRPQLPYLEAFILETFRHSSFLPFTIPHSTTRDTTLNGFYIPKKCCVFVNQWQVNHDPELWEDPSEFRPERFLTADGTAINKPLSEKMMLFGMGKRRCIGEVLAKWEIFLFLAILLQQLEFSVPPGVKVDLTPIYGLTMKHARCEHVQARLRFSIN

[10] = Oral bioavailability in mouse at 1 mg/kg; format: ADME, organism-based; settings: in vivo; how it was run: as §1

In the case of `Cc1c(C#N)c(N)nc2c3c(sc12)NC(=O)CC3c1ccc(Cl)cc1Cl` (stereo not given), the IC50 (Progesterone receptor [1]) is reported as 794 nM, the EC50 (Progesterone receptor [2]) is reported as greater than 10000 nM and the pIC50 (Androgen receptor [3]) is reported as greater than 5.

`Cc1c(C#N)c(N)nc2c3c(sc12)NC(=O)CC3c1ccccc1F` (stereo not given) showed an Activity [4] of 47%, a pEC50 (Progesterone receptor [5]) of 6.4 and an IC50 (Progesterone receptor [1]) of 631 nM. For the same compound, the EC50 (Progesterone receptor [2]) was 3980 nM.

For `COc1ccccc1C1CC(=O)Nc2sc3c(C)c(C#N)c(N)nc3c21` (stereo not given), the IC50 (Progesterone receptor [1]) was greater than 10000 nM and the EC50 (Progesterone receptor [2]) was greater than 10000 nM.

`Cc1c(C#N)c(N)nc2c3c(sc12)NC(=O)CC3c1ccccc1` (stereo not given) gave an EC50 (Progesterone receptor [2]) greater than 10000 nM and a pIC50 (Androgen receptor [3]) greater than 5.

In the case of `Cc1c(C#N)c(N)nc2c3c(sc12)NC(=O)C[C@H]3c1ccccc1Cl`, the IC50 (Progesterone receptor [1]) is reported as 6310 nM, the EC50 (Progesterone receptor [2]) is reported as greater than 10000 nM and the pIC50 (Androgen receptor [3]) is reported as greater than 5.

Work on `Cc1ccccc1C1CC(=O)Nc2sc3c(C)c(C#N)c(N)nc3c21` (stereo not given) yielded an IC50 (Progesterone receptor [1]) of 1260 nM, an EC50 (Progesterone receptor [2]) greater than 10000 nM and a pIC50 (Androgen receptor [3]) greater than 5.

Work on `Cc1c(C#N)c(N)nc2c3c(sc12)NC(=O)CC3c1cccc(Cl)c1Cl` (stereo not given) yielded an IC50 (Progesterone receptor [1]) of 794 nM, an EC50 (Progesterone receptor [2]) greater than 10000 nM and a pIC50 (Androgen receptor [3]) greater than 5.

With `Cc1c(C#N)c(Cl)nc2c3c(sc12)NC(=O)CC3c1ccccc1Cl` (stereo not given) the Activity [4] was 116%, the EC50 (Androgen receptor [6]) was greater than 10000 nM and the pEC50 (Progesterone receptor [5]) was 8.6. It also gave an IC50 (Progesterone receptor [1]) of 50.1 nM, an EC50 (Progesterone receptor [2]) of 0.794 nM and an IC50 (Androgen receptor [3]) of 2000 nM.

`COc1cccc(C2CC(=O)Nc3sc4c(C)c(C#N)c(N)nc4c32)c1` (stereo not given) showed an IC50 (Progesterone receptor [1]) greater than 10000 nM and an EC50 (Progesterone receptor [2]) greater than 10000 nM.

With `Cc1c(C#N)c(O)nc2c3c(sc12)NC(=O)CC3c1ccccc1Cl` (stereo not given) the IC50 (Progesterone receptor [1]) was greater than 10000 nM, the EC50 (Progesterone receptor [2]) was greater than 10000 nM and the pIC50 (Androgen receptor [3]) was greater than 5.

For `Cc1c(C#N)c(N)nc2c3c(sc12)NC(=O)C[C@@H]3c1ccccc1Cl`, the Activity [4] was 83%, the pEC50 (Progesterone receptor [5]) was 7.4 and the IC50 (Progesterone receptor [1]) was 158 nM. For the same compound, the EC50 (Progesterone receptor [2]) was 200 nM and the pIC50 (Androgen receptor [3]) was greater than 5.

`Cc1c(C#N)c(N)nc2c3c(sc12)NC(=O)CC3c1c(F)cccc1Cl` (stereo not given) showed an Activity [4] of 13%, a pEC50 (Progesterone receptor [5]) of 6.1 and an IC50 (Progesterone receptor [1]) of 1260 nM. The EC50 (Progesterone receptor [2]) was 3980 nM and the pIC50 (Androgen receptor [3]) was greater than 5.

Work on `Cc1c(C#N)c(N)nc2c3c(sc12)NC(=O)CC3c1cc(Cl)ccc1Cl` (stereo not given) yielded an IC50 (Progesterone receptor [1]) of 1000 nM, an EC50 (Progesterone receptor [2]) greater than 10000 nM and a pIC50 (Androgen receptor [3]) greater than 5.

In the case of `Cc1c(C#N)c(N)nc2c3c(sc12)NC(=O)CC3c1ccccc1Cl` (stereo not given), the half-life [7] is reported as 1.1 h, the Activity [8] is reported as “Not Active” and the Activity [4] is reported as 80%. It also gave an IC50 (Cytochrome P450 3A4) greater than 10000 nM, a Vd [9] of 2.5 L/kg and a clearance (Mus musculus) of 24 mL/min/kg. For the same compound, the IC50 (Cytochrome P450 2C9) was 1260 nM, the pEC50 (Progesterone receptor [5]) was 7.1 and the IC50 (Cytochrome P450 2C19) was greater than 10000 nM. For the same compound, the CL (Liver microsomes) was 19 µL/min/mg, the IC50 (Progesterone receptor [1]) was 200 nM and the EC50 (Progesterone receptor [2]) was 631 nM. The IC50 (Cytochrome P450 2D6) was greater than 10000 nM, the IC50 (Cytochrome P450 1A2) was greater than 10000 nM and the pIC50 (Androgen receptor [3]) was less than 5. It also gave a bioavailability [10] of 36%.
